# The list is not random: actives were taken first. Their share in the collection is about 3.7%.
# Cl transport mod = modulates chloride dependent transport by human KCC2; Q9H2X9; KCC2 cells, thallium flux FluoZin-2 fluorescence; B-score of Tl+ flux slope (higher = more flux/activation; lower = inhibition) at 10 µM; 190,000 compounds, 2.2% hits; AID 1456;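 active means thallium flux slope and its plate-corrected score both differing from the plate sample mean at a set confidence after two filtering rounds, in either direction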;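 further: slope of fluorescence scaled to starting intensity during 10 to 20 s after thallium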
# NPY-Y2 PAM-ag = potentiates or activates human NPY-Y2 receptor. activation, % at 3.6 µM. 220,000 compounds, 0.45% hits. cells expressing NPY-Y2, potentiator/agonist read-out. AID 1359. P49146; in the data active means activation above about 27%;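 further: cells stimulated with NPY near EC25 plus isoproterenol at EC100; 0% = vehicle plus submaximal agonist and 100% = vehicle plus saturating agonist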
# Target sequence (P49146 whole entry, looked up): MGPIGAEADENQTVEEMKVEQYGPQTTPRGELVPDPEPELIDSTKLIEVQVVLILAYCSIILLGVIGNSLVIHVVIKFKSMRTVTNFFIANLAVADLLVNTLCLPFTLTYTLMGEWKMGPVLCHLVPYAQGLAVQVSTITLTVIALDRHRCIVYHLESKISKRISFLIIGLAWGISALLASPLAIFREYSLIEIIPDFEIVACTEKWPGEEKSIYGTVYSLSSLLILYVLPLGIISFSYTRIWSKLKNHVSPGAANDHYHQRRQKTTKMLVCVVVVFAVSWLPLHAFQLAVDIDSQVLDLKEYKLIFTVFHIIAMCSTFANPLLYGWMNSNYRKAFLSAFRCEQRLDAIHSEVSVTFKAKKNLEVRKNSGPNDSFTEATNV
# Furin inhibitor = inhibitors of human furin. purified furin, fluorogenic substrate cleavage. inhibition, % at 20 µM or 30 µM. 220,000 compounds, 0.061% hits; in the data active means inhibition above about 25%
# NPY-Y1 antag = antagonists of human neuropeptide Y receptor Y1 | P25929 | HEK293-CNG Y1 cells, membrane potential fluorescence; NPY at EC95, then isoproterenol | inhibition, % at 3.6 µM | 200,000 compounds, 1% hits | AID 1040;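 active means inhibition above the campaign mean inhibition of all tested compounds plus 3 SD, cut at about 20% in these data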;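 further: 0% = DMSO wells given NPY plus isoproterenol and 100% = isoproterenol alone without NPY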
# Target sequence (P25929 whole entry, looked up): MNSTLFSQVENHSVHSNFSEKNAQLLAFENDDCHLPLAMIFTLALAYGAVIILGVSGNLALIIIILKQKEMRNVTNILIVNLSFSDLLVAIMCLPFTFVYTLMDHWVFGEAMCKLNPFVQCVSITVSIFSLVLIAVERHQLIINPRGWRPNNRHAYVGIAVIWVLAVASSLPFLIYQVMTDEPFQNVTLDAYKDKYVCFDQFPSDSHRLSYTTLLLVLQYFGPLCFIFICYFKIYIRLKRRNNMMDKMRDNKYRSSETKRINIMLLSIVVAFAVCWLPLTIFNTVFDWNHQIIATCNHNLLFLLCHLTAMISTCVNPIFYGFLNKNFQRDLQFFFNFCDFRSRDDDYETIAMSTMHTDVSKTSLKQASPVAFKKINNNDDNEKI
#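 Test system: HEK293 cells co-expressing NPY Y1 receptor and cyclic-nucleotide gated channel; Also added: NPY (25 nM), isoproterenol (1 µM), Ro 20-1724 (25 µM); Compound dosing: one concentration, 3.6 µM, in 0.4% DMSO; Timing: dye 3 h, compound 60 min room temperature, stimulation 45 min; Technique: Membrane-potential fluorescent dye readout.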
# NPY-Y2 antag = antagonists of human neuropeptide Y receptor Y2. P49146. NPY-Y2 expressing cells, antagonist mode. inhibition, % at 2.7 µM. 140,000 compounds, 0.99% hits. AID 793; in the data active means inhibition above about 17%;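 further: 0% = vehicle with agonist challenge and 100% = reference antagonist with challenge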
# NPY-Y1 PAM-ag = potentiates or activates human NPY-Y1 receptor; P25929; 220,000 compounds, 0.37% hits; NPY-Y1 expressing cells, potentiator/agonist activation; AID 1304; activation, % at 3.6 µM; in the data active means activation above about 33%, passing the limit was not always enough;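 further: cells stimulated with NPY at EC10 then isoproterenol at EC100; 0% = low agonist plus stimulus and 100% = saturating agonist plus stimulus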
# KCC2 secondary = KCC2 (human) modulation, secondary assay; shares compounds with Cl transport mod; HEK293-KCC2, thallium flux, FluoZin2 fluorescence; stronger effect = higher value; normalised thallium flux (F/F0 slope) at 10 µM; 3,700 compounds, 15% hits; AID 1713;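 active means thallium flux slope above the same plate's solvent-only control mean plus 3 SD; inconclusive means the two replicate wells disagree; inactive means no significant difference from solvent-only control wells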
# KCC2 bumet counter = bumetanide-insensitive thallium flux in KCC2 cells with ouabain, counter-screen | normalized thallium flux at 10 µM | HEK293-KCC2 + bumetanide/ouabain, thallium flux FluoZin2; stronger effect = higher value | 3,700 compounds, 49% hits | shares compounds with Cl transport mod;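 active means thallium entry rate above the same plate's blocked-transporter control wells by more than 3 SD; inconclusive means the two repeat wells disagree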;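 further: raw slope of fluorescence over initial fluorescence between 10 and 20 s after thallium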
# KCC2 sec2 = confirmation of human KCC2 transport modulators; 3,700 compounds, 23% hits; shares compounds with Cl transport mod; AID 1715; normalized thallium flux at 10 µM; HEK293-KCC2, thallium flux FluoZin2 fluorescence; actives lie on both sides; F/F0 rise rate, 10–20 s post-thallium;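 active means thallium flux slope more than 3 SD above or below the plate's solvent-only control mean, mostly below; inconclusive means the two repeat wells disagreed; inactive means no significant shift from solvent-only controls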;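 further: raw slope with 0.1% DMSO as baseline and bumetanide as block control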
# HEK counter1 = acts in parental HEK cells, KCC2 counter-screen | 3,700 compounds, 46% hits | HEK293 parental cells, thallium flux FluoZin2, ouabain; baseline-ratio fluorescence slope, 10–20 s after thallium | thallium flux rate (normalised fluorescence) at 10 µM | shares compounds with Cl transport mod;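 active means thallium flux rate significantly above the same plate's solvent-only control wells, beyond their mean plus 3 SD; inconclusive means the two replicate wells gave conflicting results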
# KCC2 retest ouab = confirmation of human KCC2 modulators with ouabain | shares compounds with Cl transport mod | HEK293-KCC2, thallium flux FluoZin2 fluorescence; bidirectional: low = inhibitor, high = activator | raw Tl+ flux slope (below DMSO = inhibition, above = activation) at 10 µM | 3,700 compounds, 48% hits;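 active means thallium flux slope beyond 3 SD from same-plate DMSO control mean in most replicates, usually higher, sometimes lower; inconclusive means repeat tests gave conflicting results; inactive means no significant difference from controls in most replicates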;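 further: slope of initial-normalized fluorescence between seconds 10 and 20 after thallium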
# HEK counter2 = acts in parental HEK cells, second KCC2 counter-screen; 3,700 compounds, 33% hits; AID 1718; thallium flux slope at 10 µM; shares compounds with Cl transport mod; HEK293 parental, thallium flux FluoZin-2 fluorescence slope;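 active means thallium flux slope above the same plate's solvent-control mean plus 3 SD in both duplicate wells; inconclusive means duplicate wells that disagreed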;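 further: run without ouabain in cells lacking the KCC2 cotransporter; slope of fluorescence scaled to its starting value between 10 and 20 s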
# Starred values were filed as active, the others as inactive; ? = inconclusive; . = no result shown.
SMILES,Cl transport mod,NPY-Y2 PAM-ag,Furin inhibitor,NPY-Y1 antag,NPY-Y2 antag,NPY-Y1 PAM-ag,KCC2 secondary,KCC2 bumet counter,KCC2 sec2,HEK counter1,KCC2 retest ouab,HEK counter2
CCOC(=O)C1CCCN(C(=O)c2cc3nc(-c4cccc(OC)c4)cc(C(F)(F)F)n3n2)C1 (stereo unspecified),.,-7,11,3,5,-11,0.007,0.0044,0.029,0.0073,0.02,0.01
Cc1ccc(NC(=O)NNC(=O)C2CCN(Cc3ccc(F)cc3Cl)CC2)cc1,-0.96,-2,-3,3,.,15,.,.,.,.,.,.
O=C(Cc1ccccc1)NNC(=S)NC(=O)c1cccs1,6.8*,-17,-13,.,.,13,0.0049,0.014*,0.033,0.015*,?,0.018*
O=S(=O)(c1cccc2cccnc12)N1CCN(Cc2ccc3c(c2)OCO3)CC1,.,-13,-25,-2,6,9,.,.,.,.,.,.
COC(=O)CC1C(=O)NCCN1C(=O)CSc1nc2ccccc2o1 (stereo unspecified),1.4,-2,-9,3,.,-3,.,.,.,.,.,.
Cn1c([N+](=O)[O-])cnc1N1CCN(c2nncs2)C1=O,0.84,18,0,.,.,3,.,.,.,.,.,.
CCOC(=O)Cc1csc(NC(=S)NC(=O)c2cc(OC)c(OC)c(OC)c2)n1,6.9*,-6,-24,.,.,-3,0.016,0.016*,0.03,0.0098*,0.019,0.011
Cc1cccc(NC(=S)N=Nc2c(O)n(CN3CCOCC3)c3ccccc23)c1C,5.3*,5,-1,4,1,-2,0.024*,0.021*,0.035,0.012*,0.026*,0.012*
Cc1ccc(N(C)C(=O)N2CCN(S(=O)(=O)c3c(C)cc(C)cc3C)CC2)cc1,-0.42,-30,-9,2,5,-11,.,.,.,.,.,.
C#CCNC(=O)C1=C[C@@H](c2cn(C(C)=O)c3ccccc23)C[C@@H](OCc2ccc(CO)cc2)O1,-1.2,-5,-19,11,.,-3,.,.,.,.,.,.
CCOc1ccc(C(C)=O)cc1NC(=O)/C=C\C(=O)O,0.025,-13,-7,-1,.,3,.,.,.,.,.,.
O=C(NCCc1ccccc1)c1noc2c1CCCCC2,.,-23,-5,0,1,-19,0.0078,0.0067,?,0.0078,0.019*,0.01
COc1ccc(NS(=O)(=O)c2cc(NC(=O)[C@@H](NC(=O)c3ccccc3)C(C)C)ccc2C)cc1,-0.24,-2,-13,2,0,6,.,.,.,.,.,.
O=C(NCc1nc(-c2ccc(C(F)(F)F)cc2)no1)Nc1cc(Cl)cc(Cl)c1,0.7,-2,-26,.,.,10,.,.,.,.,.,.
CC(Sc1cccc[n+]1[O-])C(=O)Nc1ccc(Oc2ccccc2)cc1 (stereo unspecified),-0.96,-3,-22,-1,.,-12,.,.,.,.,.,.
COc1ccc(OCCCc2c(C)n[nH]c2C)cc1,4.8*,10,-5,0,3,-2,0.0088,0.0068,0.03,0.0077,0.033,?
Cc1sc2nc(SCC(=O)NCCO)n(C)c(=O)c2c1C,.,-9,-17,1,1,-5,.,.,.,.,.,.
O=C(CCc1ccccc1)c1c(O)cc(O)cc1O,-1.4*,.,-21,.,.,.,0.0054,0.0051,0.025*,0.0081,?,0.011
Fc1ccc(-c2nnc(Cc3ccc(Cl)cc3)o2)cc1,-0.9,-8,-12,.,.,-24,.,.,.,.,.,.
COc1cc(C(=S)N2CCCC2)cc(OC)c1O,-3.6*,-4,-7,3,4,-9,0.0099,0.0059,0.036,0.0072,0.023,0.0099
CC(=C/c1ccco1)/C=N/NC(=O)c1nnn(-c2nonc2N)c1CN(C)C,-0.93,-3,-5,-3,.,4,.,.,.,.,.,.
N#Cc1ccccc1Sc1ccccc1C(=O)OCc1nnc(-c2ccccc2)o1,-3.8*,-5,-2,8,6,-20,?,0.0059,0.031,0.01*,?,0.011
Cc1cc(CN(C)C(=O)c2cc(COc3ccc(F)cc3Cl)on2)n[nH]1,-4.7*,-12,-23,-5,.,-11,0.0061*,?,?,0.0083,0.024,0.011
CCc1c(O)nc(SCC(=O)Nc2ccc(C)cc2)n(C2CCCCC2)c1=O,.,1,-31,2,3,0,0.0087,0.0056,0.031,0.0073,0.016*,0.011
CC(=O)N=c1sc2cc(C)ccc2n1C,-0.57,10,-14,6,3,-13,.,.,.,.,.,.
SMILES,Cl transport mod,NPY-Y2 PAM-ag,Furin inhibitor,NPY-Y1 antag,NPY-Y2 antag,NPY-Y1 PAM-ag,KCC2 secondary,KCC2 bumet counter,KCC2 sec2,HEK counter1,KCC2 retest ouab,HEK counter2
CCCOP(=O)(c1ccc(N(C)C)cc1)C(Nc1ccccc1)c1ccc(C)cc1 (stereo unspecified),-0.015,-10,-27,.,.,19,.,.,.,.,.,.
CC(CNCC1CCCO1)COc1cccc2ccccc12 (stereo unspecified),0.037,0,-17,3,4,-1,.,.,.,.,.,.
COc1ccc(-c2nc(=S)c3ccc4ccccc4c3[nH]2)cc1,79*,-6,-21,7,.,4,0.022*,0.11*,0.048*,0.086*,0.08*,0.04*
Cc1ccc(Cn2c(SCC(N)=O)nc3c2c(=O)n(C)c(=O)n3C)cc1,4.8*,-19,-13,11,-1,-1,0.0064,?,0.034,0.0075,0.019,0.011
COc1cccc(C(=O)NC(=S)Nc2nnn(C)n2)c1,1.4,-11,-31,0,0,8,.,.,.,.,.,.
COc1ccc(-c2cc(CCCC(=O)NCCc3ccccc3)no2)cc1,-4.3*,-18,-12,.,.,-18,0.009,0.0067,?,0.007,0.016*,0.01
CCOC(=O)CNC(=O)CSc1nc2sc(C)c(C)c2c(=O)n1C,.,-7,-8,1,-1,22,0.0064,0.019*,0.037,0.017*,0.027*,0.021*
COCCNC(=O)COc1ccc(C)cc1C,-4.4*,12,-11,-3,1,13,0.009,0.0067,0.03,0.0075,0.02,?
O=C(Cn1cnc2c(nnn2Cc2ccc(F)cc2)c1=O)N1CCCCC1,.,-7,-9,3,3,-4,0.0076,0.0057,0.03,0.0085,0.014*,0.012
CCC1(C)Cc2sc3c(=O)[nH]c(=S)[nH]c3c2CO1 (stereo unspecified),-0.95,-27,-18,3,.,-22,.,.,.,.,.,.

# Bioassay records: PubChem, several laboratories
